Test results reported in paper PMC8012241 (Alzheimer's & Dementia : Translational Research & Clinical …, 2021).
Peptide text beside a SMILES is read from it.

How the values were obtained:
[1] = In vitro stability in plasma and whole blood; assay type: in vitro ADME; details: data not shown
[2] = system: A549 cells; assay: Effect on the growth of A549 cells; assay type: cell-based, human; details: 72 hours
Procedure, shortened: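 A549 cells were grown in DMEM with 10% FBS and penicillin/streptomycin at 37°C in 5% CO2, then seeded at 4 x 10^3 cells/well. After 24 h the medium was replaced and cells were treated with 0.2 mM test peptide, 0.2 mM FLAG peptide or 4 µM cisplatin for 72 h. WST-8 was added for 1 h. Absorbance was read at 450 nm against a 620 nm reference.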

[3] = Plasma clearance following intravenous bolus injection; assay type: in vivo, Male Wistar/ST rats; details: rat
[4] = Plasma level and brain uptake following intraperitoneal and nasal administration; assay type: in vivo, male ddY mice; details: mouse; for AUC(0-t): male, ddY, 1 mg
Procedure, shortened: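 Male ddY mice (25 g) received 1 mg of peptide either intranasally into the left nostril (100 mg/mL in PBS, 10 µL) or intraperitoneally (10 mg/mL in PBS). Blood was drawn at 5, 15 and 30 min. Brains were taken at 30 min after saline/heparin cardiac perfusion. Plasma and brain homogenate were extracted with methanol and assayed by positive-mode LC/MS on C18 (acetonitrile:0.1% acetic acid 10/90). AUC was computed to 30 min.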

[5] = biological target: solid insoluble form Aβ42 (s‐Aβ42) (Homo sapiens, UniProt P05067); assay: Proteolysis of solid insoluble s-Aβ42 by the peptide; assay type: biochemical; details: over 7 days; 27% with peptide minus 17% without
Sequence of solid insoluble form Aβ42 (s‐Aβ42) (P05067 672-713): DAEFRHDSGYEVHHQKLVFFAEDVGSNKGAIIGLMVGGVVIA
Procedure, shortened: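 s-Aβ42 (0.3 mg), washed with CH3CN and CH3OH, was incubated with or without peptide (1 mM final) with HSA (0.125% w/v) in PBS at 37°C for 7 days, at five times the a-Aβ42 scale. HPLC was run daily and fragments were identified by ESI-MS. Solid weight was recorded on day 0 and day 7. The net decrease ratio is the with-peptide decrease minus the without-peptide decrease.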

[6] = biological target: authentic soluble form Aβ42 (a‐Aβ42) (Homo sapiens, UniProt P05067); details: cleaved in the central region; cited from earlier work
Sequence of authentic soluble form Aβ42 (a‐Aβ42) (P05067 672-713): as above

[7] = system: amyloid beta 42 (Aβ42); details: serine protease inhibitor AEBSF; cited from earlier work
[8] = male, Wistar/ST, plasma, iv, 2 mg/animal

Compound: CC[C@H](C)[C@H](NC(=O)[C@H](CCSC)NC(=O)[C@H](CCCNC(=N)N)NC(=O)[C@H](Cc1ccc(O)cc1)NC(=O)[C@H](C)NC(=O)[C@H](CCC(N)=O)NC(=O)CNC(=O)[C@H](CCCCN)NC(=O)[C@@H](N)CO)C(=O)O [ANA‐TA9] (H-SKGQAYRMI-OH)
- in vitro stability in plasma and whole blood [1]: not particularly labile
- effect on the growth of A549 cells ([2]; 0.2 mM, WST-8, compared to 0.2 mM FLAG peptide control): did not show a significant inhibitory effect
- AUC [3, 8]: 0.124 µg·h/mL
- clearance [3, 8]: 270 mL/min
- initial half‐life in plasma ([3]; i.v. bolus 2 mg/head, LC/MS): 10 s
- plasma concentration post‐injection ([3]; i.v. bolus 2 mg/head, within 15 minutes post-injection, LC/MS): below the detection limit
- AUC(0-t) ([4]; inhaled or intranasal): 0.0272 µg·h/mL
- AUC(0-t) ([4]; ip): 0.193 µg·h/mL
- nasal AUC as percentage of intraperitoneal AUC ([4]; up to 30 minutes, 1 mg each route): 14%
- decreasing ratio of s‐Aβ42 by ANA‐TA9 (corrected for incubation without peptide) [5]: 10%

Compound: [NH2][Pt]([NH2])([Cl])[Cl] [CDDP, Cisplatin, reference compound]
- effect on the growth of A549 cells ([2]; 4 μM, WST-8, positive control): inhibited the growth

Compound: YKGSGFRMI [JAL‐TA9]
- cleavage of a‐Aβ42 and s‐Aβ42 [6]: cleaved
- effect of AEBSF on proteolytic activity [7]: completely inhibited
